Assay results of several laboratories.
Protocols differ between the studies behind these lines.
Target: Mitogen-activated protein kinase kinase kinase 11 (MAP3K11, Homo sapiens, UniProt Q16584)

The remaining binding of COc1cccc(CNC(=O)c2nc3scc(COCc4ccc(C(=O)O)cc4)c3c(=O)[nH]2)c1 is reported as 100% (cell-free assay; competition with immobilised ligand; 1 µM).
CN(CCCC(F)(F)F)c1nccc(-c2cnn3ncccc23)n1 has a remaining binding of 75% (binding; 1 µM).
Nc1ncc2c(n1)-c1c([nH]c3ccc(C#CC4CC4)cc13)CCCC2 has a remaining binding of 97% (binding; competition with immobilised ligand; 1 µM).
For CN(c1nccc(-c2cnn3ncccc23)n1)C1CC1, the remaining binding was 100% (binding; 1 µM).
The remaining binding of O=c1nc(-c2ccccn2)sc2ccccc12 is reported as 100% (binding; competition with immobilised ligand; 1 µM).
With CN(C)c1nccc(-c2cnn3ncccc23)n1 the remaining binding was 98% (binding; 1 µM).
O=C(c1ccc(Nc2ncc(Cl)c(-c3cc4ccccc4s3)n2)cc1)N1CCC(N2CCCC2)CC1 gave a remaining binding of 11% (binding; competition with immobilised ligand; 1 µM).
C[C@@H]1CCN(c2nccc(-c3cnn4ncccc34)n2)C1 gave a remaining binding of 100% (binding; 1 µM).
COc1cnc(Nc2cccc(S(N)(=O)=O)c2)nc1N1CCN(c2ccccc2)CC1 has a remaining binding of 76% (binding; competition with immobilised ligand; 1 µM).
The remaining binding of c1cncc(-c2cccc(Nc3nccc(NC4CCCCC4)n3)c2)c1 is reported as 30% (binding; competition with immobilised ligand; 10 µM).
CN1CCN(c2cnc3c(C4CCN(C(=O)c5ccc(OC(F)(F)F)cc5N)CC4)ncnc3c2)CC1 gave a remaining binding of 100% (cell-free assay; competition with immobilised ligand; 1 µM).
With CC1CCCN1c1nccc(-c2cnn3ncccc23)n1 (centres unmarked) the remaining binding was 100% (binding; 1 µM).
C[C@@]1(Cc2ccc(C#N)cc2)C(=O)N(c2cc(Cl)cc(Cl)c2)c2ncc(C(=O)NC3(c4nc(C5CCC5)no4)CC3)n21 gave a remaining binding of 100% (cell-free assay; competition with immobilised ligand; 1 µM).
O=C(NCCCN1CCOCC1)c1ccc(Nc2ncc(Cl)c(-c3ccc(Cl)s3)n2)cc1 gave a remaining binding of 13% (binding; competition with immobilised ligand; 1 µM).
The remaining binding of C[C@H](c1cccc(C#N)c1)n1cc(Cl)cc(C(N)=O)c1=N is reported as 100% (cell-free assay; competition with immobilised ligand; 1 µM).
The remaining binding of O=C(Nc1c[nH]nc1C(=O)NC1CCNCC1)c1cc(F)cc(F)c1 is reported as 99% (binding; competition with immobilised ligand; 1 µM).
The remaining binding of Cc1c(NC(=O)c2cc(C(N)=O)nc3cc(F)ccc23)c(C(F)(F)F)nn1Cc1ccc(C#N)cc1 is reported as 100% (cell-free assay; competition with immobilised ligand; 1 µM).
With COc1ncc2cc3ccccc3nc2c1C#N the remaining binding was 86% (cell-free assay; competition with immobilised ligand; 5 µM).
For Cc1cnc(Nc2ccc(C(=O)N3CCC(N4CCCC4)CC3)cc2)nc1-c1cc2ccccc2s1, the remaining binding was 13% (binding; competition with immobilised ligand; 1 µM).
N[C@H]1CCN(c2nccc(-c3cnn4ncccc34)n2)C1 gave a remaining binding of 85% (binding; 1 µM).
